One data set has as its target ROP18 (Toxoplasma gondii, UniProt Q2PAY2). As to the kind of experiment: biochemical.
The test system of another data set is TBK1. Conditions: 1 μM; ref GSK PKIS profiling (Table S1); cited from earlier work.
The next data set relates to MELK. Conditions: 1 μM; ref GSK PKIS profiling (Table S1); cited from earlier work.
Another data set relates to CDK3/cyclinE. Conditions: 1 μM; ref GSK PKIS profiling (Table S1); cited from earlier work.
The test system of data set [1] is ROP18 function in T. gondii infected RAW macrophages (Irga6 recruitment to PVM). As to the kind of experiment: Irga6. In kind it is cell-based, Toxoplasma gondii. Conditions: 10 μM; for proportion of Irga6 positive vacuoles, visual scoring, Δrop18 parasites: Δrop18, IFN-γ-activated RAW macrophages; for amount of Irga6 recruitment, quantitative immunofluorescence, Δrop18 parasites: Δrop18, vs DMSO vehicle. The procedure, abridged:
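RAW264.7 macrophages on coverslips (10^5/well) primed 24 h with 100 U/ml mouse IFNγ plus 1 ng/ml LPS. RH Δku80 tachyzoites (wild type or rop18-disrupted) at 10^5/ml pretreated 30 min at 37°C with 10 μM test compound or 0.1% DMSO, then invaded 30 min. Formaldehyde-fixed, Triton-permeabilized, stained for TgAldolase and Irga6 (mAb 10D7). Irga6-positive vacuoles scored visually; intensity quantified over parasite/PVM region.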

Another data set relates to RAW 264.7 macrophages. As to the kind of experiment: MTS-based cell growth assay. Conditions: Mus musculus, RAW264.7, 48 h, read-out: EC50 growth inhibition (MTS).
Another data set deals with PDGFRα. Conditions: 0.1 μM; ref GSK PKIS profiling (Figure S5); cited from earlier work.
Another data set concerns PDGFRβ. Conditions: 0.1 μM; ref GSK PKIS profiling (Figure S5); cited from earlier work.
The next data set relates to CDK2. Conditions: 0.1 μM; ref GSK PKIS profiling (Figure S5); cited from earlier work.
For data set [2], the system named is RAW264.7 macrophages. As to the kind of experiment: LDH release cytotoxicity. Format: cell-based, mouse. Conditions: 4 h incubation, 20 μM. (LDH in the medium is a marker of cell lysis.)
In another data set the test system is P. falciparum. Conditions: 2 μM; cited from earlier work.
Data set [3] deals with HepG2 hepatocarcinoma cells. Conditions: 10 μM (48 h stated for compound 10); cited from earlier work.
Data set [4] has as its system RAW264.7 macrophages. Nature of the data set: Phase contrast microscopy of host cell morphology. In kind it is cell-based, mouse. Conditions: 10 μM, in as little as 30 min; rounding up and vesiculation.
Another data set relates to P. falciparum 3D7 strain. Conditions: 2 μM, 48 h; cited from earlier work.
The test system of data set [5] is P. falciparum Dd2 strain (a multidrug resistant strain). Conditions: 2 μM, 48 h; cited from earlier work.
The mark [6] stands for this setting: IC50 μM FL-8, substrate peptide FL-8, same assay conditions as primary screen.
Setting [7] is: IC50 μM FL-E, substrate peptide FL-E, same assay conditions as primary screen.

We go through 13 compounds from PMC4930114 (ACS infectious diseases, 2015).

Where two headings read alike, the source gives them in different places. A value given as a limit tells only on which side of the number the result lay.

ROP18, sequence (Q2PAY2 98-554): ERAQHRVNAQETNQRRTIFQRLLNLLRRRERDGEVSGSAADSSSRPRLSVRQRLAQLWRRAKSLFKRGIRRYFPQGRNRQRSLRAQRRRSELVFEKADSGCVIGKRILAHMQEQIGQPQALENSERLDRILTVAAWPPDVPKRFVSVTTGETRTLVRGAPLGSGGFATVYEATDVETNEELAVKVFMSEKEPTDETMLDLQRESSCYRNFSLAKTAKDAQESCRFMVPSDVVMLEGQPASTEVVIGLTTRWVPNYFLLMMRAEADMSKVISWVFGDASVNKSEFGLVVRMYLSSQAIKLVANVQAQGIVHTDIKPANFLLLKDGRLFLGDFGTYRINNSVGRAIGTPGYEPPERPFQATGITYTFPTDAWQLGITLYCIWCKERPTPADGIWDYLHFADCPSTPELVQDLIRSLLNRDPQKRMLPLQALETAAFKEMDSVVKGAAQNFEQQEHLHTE

Broadly, the IC50 is the concentration that inhibits the measured activity by half. Lower therefore signals greater potency. In the case of `NS(=O)(=O)c1ccc(N/C=C2\C(=O)Nc3ccc4ncsc4c32)cc1` [Compound 1, 4-[(7-hydroxy-6H-pyrrolo[2,3-g][1,3]benzothiazol-8-yl)methyleneamino]benzenesulfonamide], the IC50 amounted to 1.21 µM on ROP18 (setting [6]) and 2.48 µM against ROP18 (setting [7]).

By EC50 is commonly meant the midpoint of the concentration-response curve. The term Ki denotes a dissociation constant, usually derived from enzyme kinetics or from competition with a known ligand. Consider `CC(C)COC(=O)c1ccc2c(c1)/C(=C/Nc1ccc(S(N)(=O)=O)cc1)C(=O)N2` [Compound 2, isobutyl 2-hydroxy-3-[(4-sulfamoylphenyl)iminomethyl]-1H-indole-5-carboxylate], for which, in the data set with TBK1, the “inhibition of TBK1” value was greater than 90%. In addition, in the data set on MELK, the “inhibition of MELK” value is recorded as greater than 90%. Moreover, the “inhibition of CDK3/cyclinE” value in the data set with CDK3/cyclinE was greater than 90%. For the same compound, the “proportion of Irga6 positive vacuoles, visual scoring, Δrop18 parasites” value in [1] (vs DMSO vehicle) was “did not lead to a significant increase or decrease”. Besides, the “amount of Irga6 recruitment, quantitative immunofluorescence, Δrop18 parasites” value in [1] is given as “did not lead to a significant increase or decrease”. In the data set on RAW 264.7 macrophages, the EC50 was found to be 7.4 µM. In the data set with PDGFRα, the “inhibition of PDGFRα” value is on record as greater than 50%. The compound further returned a Ki on ROP18 of 130 nM. Further, the 50% inhibitory concentration (IC50) against ROP18 (setting [6]) was 0.51 µM; on ROP18 (setting [7]) it was 0.29 µM. The “inhibition of PDGFRβ” value with PDGFRβ is greater than 50%. For the same compound, the “inhibition of CDK2” value in the data set with CDK2 is reported as greater than 50%.

Turning to `CC(C)(CO)CNC(=O)c1ccc2c(c1)C(=NNc1ccc(S(N)(=O)=O)cc1)C(=O)N2` [Compound 3, 2-hydroxy-N-(3-hydroxy-2,2-dimethyl-propyl)-3-(4-sulfamoylphenyl)azo-1H-indole-5-carboxamide], the IC50 was 0.65 µM on ROP18 (setting [6]) and 0.19 µM against ROP18 (setting [7]).

Regarding `NS(=O)(=O)c1ccc(NN=C2C(=O)Nc3ccc(C(=O)NCc4ccncc4)cc32)cc1` [Compound 4, 2-hydroxy-N-(4-pyridylmethyl)-3-(4-sulfamoylphenyl)azo-1H-indole-5-carboxamide], the IC50 at ROP18 (setting [6]) was greater than 10 µM; on ROP18 (setting [7]), 2.66 µM.

Regarding `O=S1(=O)CCc2ccc(Nc3nc(NC4CCNC4)nc4ccnc(O)c34)cc21` (stereo not shown) [Compound 5, 4-[(1,1-dioxo-2,3-dihydrobenzothiophen-6-yl)amino]-2-(pyrrolidin-3-ylamino)pyrido[4,3-d]pyrimidin-5-ol], the values for the IC50 against ROP18 (setting [6]) and against ROP18 (setting [7]) were greater than 10 µM and 4.02 µM, respectively.

For `Oc1nccc2nc(NC3CCNC3)nc(Nc3cc(Cl)cc(Cl)c3)c12` (stereo not shown) [Compound 6, 4-(3,5-dichloroanilino)-2-(pyrrolidin-3-ylamino)pyrido[4,3-d]pyrimidin-5-ol], the IC50 against ROP18 (setting [6]) was greater than 10 µM; on ROP18 (setting [7]), 7.49 µM.

On to `O=c1[nH]ccc2nc(NC3CCCNC3)nc(Nc3ccc(S(=O)(=O)N4CCOCC4)cc3)c12` (stereo not shown) [Compound 7, 4-(4-morpholinosulfonylanilino)-2-(3-piperidylamino)pyrido[4,3-d]pyrimidin-5-ol], for which the “increase in LDH release” value in the data set with RAW264.7 macrophages [2] is given as 12%. In the data set on P. falciparum, the “inhibition of P. falciparum growth” value is given as greater than 95%. The “growth inhibition of HepG2 cells” value in data set [3] is on record as 13%. For the same compound, in data set [1] (wild type (RH), IFN-γ-activated RAW macrophages, vs DMSO vehicle), the “proportion of Irga6 positive vacuoles, visual scoring, wild type parasites” value is “did not result in a significant increase”. Also, the “amount of Irga6 recruitment, quantitative immunofluorescence, wild type parasites” value in [1] (wild type (RH), vs DMSO vehicle) was “no significant increase”. For the same compound, the “proportion of Irga6 positive vacuoles, visual scoring, Δrop18 parasites” value in data set [1] (vs DMSO vehicle) is “caused a reduction”. Also, in data set [1], the “amount of Irga6 recruitment, quantitative immunofluorescence, Δrop18 parasites” value is reported as “significantly lower”. Further, the concentration for a half-maximal effect (EC50) with RAW 264.7 macrophages was 14.2 µM. This compound also came in with an inhibition constant (Ki) on ROP18 of 270 nM. The IC50 at ROP18 (setting [6]) was 0.4 µM; against ROP18 (setting [7]), 0.18 µM.

For `NS(=O)(=O)CCc1cccc(Nc2nccc(-c3c(-c4cccc(NC(=O)c5c(F)cccc5F)c4)nn4ccccc34)n2)c1` [Compound 8, 2,6-difluoro-<I>N</I>-[3-[3-[2-[3-(2-sulfamoylethyl)anilino]pyrimidin-4-yl]pyrazolo[1,5-a]pyridin-2-yl]phenyl]benzamide], the IC50 against ROP18 (setting [6]) amounted to 0.63 µM; against ROP18 (setting [7]), 0.94 µM.

As to `CS(=O)(=O)Cc1ccc(Nc2nccc(-c3c(-c4cccc(NC(=O)C5CCCCC5)c4)nn4ncccc34)n2)cc1` [Compound 9, <I>N</I>-[3-[3-[2-[4-(methylsulfonylmethyl)anilino]pyrimidin-4-yl]pyrazolo[1,5-b]pyridazin-2-yl]phenyl]cyclohexanecarboxamide], the IC50 on ROP18 (setting [6]) and against ROP18 (setting [7]) was greater than 10 µM each time.

With `CS(=O)(=O)Cc1ccc(Nc2nccc(-c3c(-c4cccc(NC(=O)c5c(F)cccc5F)c4)nn4ccccc34)n2)cc1` [Compound 10, 2,6-difluoro-<I>N</I>-[3-[3-[2-[4-(methylsulfonylmethyl)anilino]pyrimidin-4-yl]pyrazolo[1,5-a]pyridin-2-yl]phenyl]benzamide], the “morphological damage to the host cells” value in the data set on RAW264.7 macrophages [4] is on record as “rapid morphological damage”. The “growth inhibition of HepG2 cells” value in [3] was 78%. Also, the EC50 in the data set with RAW 264.7 macrophages was found to be 1.3 µM. Also, the “inhibition of 3D7 strain” value with P. falciparum 3D7 strain was 99%. Also, in data set [5], the “inhibition of Dd2 strain” value is 75%. The IC50 came out at 2.83 µM on ROP18 (setting [6]) and 1 µM against ROP18 (setting [7]).

For `COc1ccc(NC(=O)Nc2nc(SCC(=O)C(C)(C)C)ns2)cc1` [Compound 11, 1-[3-(3,3-dimethyl-2-oxo-butyl)sulfanyl-1,2,4-thiadiazol-5-yl]-3-(4-methoxyphenyl)urea], the values for the IC50 on ROP18 (setting [6]) and against ROP18 (setting [7]) were greater than 10 µM and 6.44 µM, respectively.

As to `Cc1cccc(Nc2nc(NC3CCCCC3N)ncc2C(N)=O)c1` (stereo not shown) [Compound 13, 2-[(2-aminocyclohexyl)amino]-4-(3-methylanilino)pyrimidine-5-carboxamide], the IC50 on ROP18 (setting [6]) is greater than 10 µM; against ROP18 (setting [7]) it was 6.66 µM.

In turn, `C[C@]12O[C@H](C[C@]1(O)CO)n1c3ccccc3c3c4c(c5c6ccccc6n2c5c31)CNC4=O` [Compound 14, (5S,6S,8R)-6-hydroxy-6-(hydroxymethyl)-5-methyl-5,6,7,8,14,15-hexahydro-13H-16-oxa-4b,8a,14-triaza-5,8-methanodibenzo[b,h]cycloocta[jkl]cyclopenta[e]-as-indacen-13-one, reference compound] displayed an IC50 against ROP18 of 0.16 µM.
